PGC1a acetyl inh: lowers PGC1a acetylation signal in U2OS cells | inhibition, % at 15.6 µM | actives 0.17% (n = 350,000) | AID 651687 | AlphaScreen anti-acetyl-lysine; with virally co-expressed GCN5 acetyltransferase;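 active = every replicate shows inhibition of at least 40%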
Cneo AK release: Cryptococcus neoformans lysis via adenylate kinase release; C. neoformans lysis, adenylate kinase release luminescence, 4 h; normalised: neutral wells 0, clomiphene wells 100; lysis activity, % at 15 µM; actives 0.2% (n = 360,000);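 active = mean lysis activity across replicates of at least 80%, whatever share of replicates individually reach that level; inactive = mean lysis activity below 80%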
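Assay system: C. neoformans cells. Amount: yeast cell density of 5 × 10^6 cells/mL. Technique: AK luminescence. Buffer or medium: YPD. Times: static 4 h at 37 °C with compound, 1 h detection. Dosing: single-point compound dose. Read-out: lysis from increased AK signal.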
PglD inh: blocks C. jejuni PglD acetyltransferase activity; purified PglD enzyme, DTNB colorimetric CoA detection; inhibition, % at 12.5 µM; actives 0.098% (n = 360,000); AID 602405; in the data active = inhibition above about 16%, passing the limit was not always enough
FGF22 binding: shifts melting point of recombinant human FGF22; AID 651658; Q9HCT0; actives 1.5% (n = 340,000); activity (Tm shift, normalised), % at 9.99 µM; recombinant FGF22 thermal shift, SYPRO orange fluorescence; percent of sucrose octasulfate shift, DMSO zero;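 active = mean Tm shift, scaled 0 neutral to 100 positive control, at about 1.3% or above, every replicate too, limit read from the data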
Target sequence (Q9HCT0 whole entry, looked up): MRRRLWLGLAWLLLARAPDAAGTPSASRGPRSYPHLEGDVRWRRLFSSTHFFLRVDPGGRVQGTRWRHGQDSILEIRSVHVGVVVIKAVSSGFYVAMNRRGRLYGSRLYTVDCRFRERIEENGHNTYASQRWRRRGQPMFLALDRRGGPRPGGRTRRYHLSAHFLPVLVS
rRNA inh HTS: inhibits bacterial ribosomal RNA function over humanized ribosomes; E. coli WT GFP vs humanized-ribosome RFP mutants, fluorescence, 24 h; stronger effect = lower value; DMSO median 0, no signal -100; GFP signal change (wild-type ribosome), % (concentration not given with the values); actives 1.6% (n = 350,000); AID 720706;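 active = significant combined selectivity score with lowered wild-type GFP, culture density cut under 30%, mutant RFP and density less affected; inactive = any of these conditions unmet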
Vif inh: HIV Vif inhibition; inhibition, % at 7.49 µM; HEK293T cells, Vif self-association by quenched fluorescence, imaging, 24 h; AID 602346; actives 0.35% (n = 340,000); in the data active = inhibition above about 50%, passing the limit was not always enough
Numbers stand for hits. Shown are actives, neighbours in structure and some others; about 2.9% of the full set was active somewhere.

COc1ccc(-n2nc3cc(C)c(N)c(Br)c3n2)cc1 was read as PGC1a acetyl inh inactive, Cneo AK release inactive, PglD inh inactive and Vif inh inactive.
Screening CN(C)c1ccc2c(c1)[C@H]1C[C@@H](CC(=O)N3CCCCC3)O[C@@H](CO)[C@H]1O2 returned rRNA inh HTS inactive.
CCCc1ccc(OCC(=O)Nc2cc(S(=O)(=O)CC)ccc2O)cc1 was read as Cneo AK release inactive, PglD inh inactive, FGF22 binding 44.2, rRNA inh HTS inactive and Vif inh inactive.
Screening Cc1cc(C(=O)Nc2ccc3c(c2)C(=O)N(C)[C@H]2CC[C@H](CC(=O)N[C@@H](C)c4ccccc4)O[C@H]2CO3)no1 returned PGC1a acetyl inh inactive, Cneo AK release inactive, PglD inh inactive, FGF22 binding inactive and rRNA inh HTS inactive.
Screening C[C@H]1CN([C@@H](C)CO)C(=O)Cc2cc(N(C)C)ccc2O[C@@H]1CN(C)C(=O)Nc1ccc(C(F)(F)F)cc1 returned PGC1a acetyl inh inactive, Cneo AK release 142, PglD inh inactive and rRNA inh HTS inactive.
`CN1/C(=C/C=C/c2n(C)c3cc([N+](=O)[O-])c([N+](=O)[O-])cc3[n+]2C)C(C)(C)c2ccccc21` gave Cneo AK release inactive, PglD inh inactive, FGF22 binding inactive and rRNA inh HTS -58.6.
O=C(NC(=S)NCc1ccc(Cl)cc1)c1ccco1 was read as PGC1a acetyl inh inactive, Cneo AK release inactive, PglD inh inactive, FGF22 binding inactive, rRNA inh HTS inactive and Vif inh inactive.
Screening CC1(C(=O)NS(=O)(=O)c2ccc3c(c2)CCO3)CCN1C(=O)c1ccccc1CCc1ccccc1 (configuration not stated) returned PGC1a acetyl inh inactive, Cneo AK release inactive, PglD inh inactive, FGF22 binding inactive, rRNA inh HTS -20.2 and Vif inh inactive.
Cc1noc(C)c1S(=O)(=O)N(C)C[C@@H]1Oc2ccc(NC(=O)NC3CCCCC3)cc2CC(=O)N([C@@H](C)CO)C[C@H]1C was read as PGC1a acetyl inh inactive, Cneo AK release inactive, PglD inh inactive, FGF22 binding inactive and rRNA inh HTS inactive.
C=CCc1cccc2cc(C(=O)O)c(=O)oc12 was read as PGC1a acetyl inh inactive, Cneo AK release inactive, PglD inh inactive and Vif inh inactive.
CC(=O)N(C)C[C@H]1Oc2ccc(N(C)C)cc2C(=O)N(C)C[C@H]1C was read as rRNA inh HTS inactive.
`CCOC(=O)c1sc(NC(=O)CCSC)nc1C` gave Cneo AK release inactive, PglD inh inactive and Vif inh inactive.
`COc1cccc(NS(=O)(=O)c2ccc3c(c2)N(C(C)=O)CCS3)c1` gave PGC1a acetyl inh inactive, Cneo AK release inactive, PglD inh inactive, FGF22 binding inactive, rRNA inh HTS inactive and Vif inh inactive.
O=C(NNC(=O)c1cccs1)c1ccc(F)cc1 was read as Cneo AK release inactive, PglD inh inactive, FGF22 binding 43, rRNA inh HTS inactive and Vif inh inactive.
O=C1C2C3C=CC(CC3)C2C(=O)N1c1ccc(Cl)cc1 (configuration not stated) was read as PGC1a acetyl inh inactive, Cneo AK release inactive, PglD inh inactive, FGF22 binding inactive, rRNA inh HTS inactive and Vif inh inactive.
For CCOc1ccc(NC(=S)NNC(=O)c2ccc(Br)cc2)cc1 the results were PGC1a acetyl inh inactive, FGF22 binding inactive, rRNA inh HTS -14.9 and Vif inh inactive.
Screening O=C(C[C@H]1C[C@H]2c3cc(NC(=O)C4CCC4)ccc3O[C@H]2[C@@H](CO)O1)NCc1cccc(F)c1 returned PGC1a acetyl inh inactive, Cneo AK release 94, PglD inh inactive, FGF22 binding inactive and rRNA inh HTS inactive.
`CC1CCc2sc(C(=O)Nc3nnc(SCc4ccc(F)cc4)s3)cc2C1` (configuration not stated) gave PGC1a acetyl inh 94.0 and Vif inh inactive.
For Cc1cc(C2(c3ccc(O)c(C)c3)C(=O)N(C)c3ccc(Br)cc32)ccc1O the results were PGC1a acetyl inh inactive, Cneo AK release inactive, PglD inh inactive, FGF22 binding inactive, rRNA inh HTS -40 and Vif inh inactive.
O=C(NNC(=O)c1cccs1)c1cccc(F)c1 was read as PGC1a acetyl inh inactive, Cneo AK release inactive, PglD inh inactive, FGF22 binding inactive, rRNA inh HTS inactive and Vif inh inactive.
`CC(CCc1ccccc1)NC(=O)CN(C)Cc1ccccc1F` (configuration not stated) gave PGC1a acetyl inh inactive, Cneo AK release inactive, PglD inh inactive, FGF22 binding inactive, rRNA inh HTS -29 and Vif inh inactive.
Cc1ccc(NC(=O)CCNC(=O)c2ccc([N+](=O)[O-])cc2)cc1S(=O)(=O)N(C)C was read as PGC1a acetyl inh inactive, FGF22 binding inactive, rRNA inh HTS inactive and Vif inh inactive.
Screening COc1ccccc1C(=O)Nc1ccc2c(c1)C(=O)N(C)C[C@@H](OC)[C@H](C)CN(C)[C@@H](C)CO2 returned PGC1a acetyl inh inactive, Cneo AK release 112, PglD inh inactive, FGF22 binding inactive and rRNA inh HTS inactive.
`COc1ccc(-c2sc(NC(C)=O)nc2-c2ccccc2)cc1` gave Vif inh inactive.
For Cc1cccc(C2C3=C(Nc4[nH]n(-c5ccccc5)c(=O)c42)c2ccccc2C3=O)c1 (configuration not stated) the results were FGF22 binding inactive, rRNA inh HTS -38 and Vif inh inactive.
Screening C[C@@H]1CN([C@H](C)CO)C(=O)c2cc(NC(=O)NC3CCCCC3)ccc2O[C@@H](C)CCCCO[C@@H]1CN(C)C(=O)C1CCCCC1 returned Cneo AK release inactive, PglD inh inactive, FGF22 binding inactive and rRNA inh HTS inactive.
Screening COCC(=O)Nc1ccc2c(c1)OC[C@@H](C)N(C(=O)C1CCCC1)C[C@H](C)[C@H](OC)CN(C)C2=O returned PGC1a acetyl inh inactive, Cneo AK release inactive, PglD inh inactive and rRNA inh HTS inactive.
For COc1ccccc1NC(=O)N[C@H]1CC[C@@H](CCn2cc(-c3ccccc3OC)nn2)O[C@H]1CO the results were PGC1a acetyl inh inactive, Cneo AK release inactive, PglD inh inactive and FGF22 binding inactive.
CC(C)c1ccc(NC(=O)[C@H](Cc2c[nH]c3ccccc23)NC(=O)[C@@H]2Cc3ccccc3CN2)cc1 was read as PGC1a acetyl inh inactive, Cneo AK release inactive, PglD inh inactive, FGF22 binding inactive, rRNA inh HTS inactive and Vif inh inactive.
Screening Clc1ccccc1CN1CCN(CCCc2ccccc2)CC1 returned PGC1a acetyl inh inactive, FGF22 binding 43, rRNA inh HTS inactive and Vif inh inactive.
Screening COc1ccc(NC(=O)N(C)C[C@@H]2Oc3c(NC(=O)C4CCOCC4)cccc3C(=O)N([C@H](C)CO)C[C@H]2C)cc1 returned PGC1a acetyl inh inactive, Cneo AK release inactive, PglD inh inactive, FGF22 binding inactive and rRNA inh HTS inactive.
CCn1cc(CN2CCN(Cc3ccsc3)C(CCO)C2)cn1 (configuration not stated) was read as FGF22 binding 44, rRNA inh HTS inactive and Vif inh inactive.

Compound activity: PubChem BioAssay, Broad Institute
